Assay results collected from several papers.
Effect on: cell growth or viability

| Compound | cell line | assay | conditions | endpoint | result |
| --- | --- | --- | --- | --- | --- |
| COc1cc(OC)c2c(=O)cc(-c3ccccc3)oc2c1 | HS27 | MTT | 24 h | IC50 | > 200 µM |
| COc1cc2c(cc1O)CCN(Cc1cc(OC)c(OC)c(OC)c1)C2 | MDA-MB-231 | WST-1 | 96 h | GI50 | 0.62 µM |
| O=C1CCCCC1=C1Sc2nc3ccc(S(=O)(=O)N4CCCC4)cc3nc2S1 | MDA-MB-231 | MTT | 50 µM, 24 h | viability | 14.9% |
| C[C@]12CC[C@H](O)CC1=CC[C@@H]1[C@@H]2CC[C@]2(C)C(c3cccnc3)=CC[C@@H]12 | CWR22Rv1 | MTT |  | GI50 | 11.5 µM |
| COc1cc2c(cc1OS(N)(=O)=O)CCN(C(=O)c1cc(OC)c(OC)c(OC)c1)C2 | MDA-MB-231 | WST-1 | 96 h | GI50 | 1.72 µM |
| C=CC(=O)N1CCC[C@@H](n2nc(-c3ccc(Oc4ccccc4)cc3)c3c(N)ncnc32)C1 | OCI-Ly3 | ATP luminescence | 72 h | GI50 | 19.3 µM |
| COc1cc(OC)c2c(=O)cc(-c3ccccc3)oc2c1-c1c(OC)cc(OC)c2c(=O)cc(-c3ccccc3)oc12 | HS27 | MTT | 24 h | IC50 | > 200 µM |
| COc1cc2c(cc1O)CCN(Cc1cccc(OC(F)(F)F)c1)C2 | MDA-MB-231 | WST-1 | 96 h | GI50 | > 100 µM |
| CSc1ccc(-c2nc3ccccc3[nH]2)cc1 | MDA-MB-231 | MTT | 48 h | IC50 | 36.6 µM |
| COc1cc(C)c(-c2c(C)cc(OC)c3c(=O)cc(-c4ccc(N(C)C)cc4)oc23)c2oc(-c3ccc(N(C)C)cc3)cc(=O)c12 | HS27 | MTT | 24 h | IC50 | 180 µM |
| Oc1ccc(Nc2nc(-c3ccc(Cl)cc3)cs2)cc1 | FF2441 | MTS | 72 h | IC50 | > 100 µM |
| COc1cc(OC)c2c(=O)cc(-c3ccc(Br)cc3)oc2c1 | HS27 | MTT | 24 h | IC50 | > 200 µM |
| Cc1ccc2nc(-c3ccc([N+](=O)[O-])cc3)n(Cc3ccccc3Cl)c2c1 | MDA-MB-231 | MTT |  | IC50 | 28.5 µM |
| COc1cccc2c1C(=O)c1c(O)c3c(c(O)c1C2=O)C[C@@](O)(C(=O)CO)C[C@@H]3O[C@H]1C[C@H](N)[C@H](O)[C@H](C)O1 | MDA-MB-231 | MTT | 25 µM, 24 h | viability | 16.2% |
| Oc1cccc(-c2nc3ccccc3[nH]2)c1 | MDA-MB-231 | MTT | 48 h | IC50 | > 100 µM |
| COc1cc2c(cc1O)CCN(Cc1cccc(O)c1)C2 | MDA-MB-231 | WST-1 | 96 h | GI50 | > 100 µM |
| Cc1ccc2nc(-c3ccc(N(C)C)cc3)[nH]c2c1 | MDA-MB-231 | MTT | 48 h | IC50 | 31.5 µM |
| Cc1cc2c(cc1N1C(=O)c3cccc4c(CCCO)ccc(c34)C1=O)n(C)c(=O)n2C (racemic) | NCI-H526 | resazurin |  | GI50 | 6.86 µM |
| COc1cc(OC)c2c(=O)cc(-c3ccc(N(C)C)cc3)oc2c1 | HS27 | MTT | 24 h | IC50 | > 200 µM |
| CCc1cccc(CN2CCc3cc(O)c(OC)cc3C2)c1 | MDA-MB-231 | WST-1 | 96 h | GI50 | > 100 µM |
| Fc1cccc(Cl)c1-c1nc2ccccc2[nH]1 | MDA-MB-231 | MTT | 48 h | IC50 | 69 µM |
| COc1ccc(-c2cc(=O)c3c(OC)cc(OC)c(-c4c(OC)cc(OC)c5c(=O)cc(-c6ccc(OC)cc6)oc45)c3o2)cc1 | HS27 | MTT | 24 h | IC50 | > 200 µM |
| COc1cc2c(cc1O)CCN(Cc1cccc(NS(C)(=O)=O)c1)C2 | MDA-MB-231 | WST-1 | 96 h | GI50 | > 100 µM |
| CCOC(=O)C(C(C)=O)=C1Sc2nc3ccc(S(=O)(=O)N4CCCC4)cc3nc2S1 | MDA-MB-231 | MTT | 3.125 µM, 24 h | viability | 49.2% |
| Cc1ccc2nc(-c3ccccc3O)[nH]c2c1 | MDA-MB-231 | MTT | 48 h | IC50 | 31.9 µM |
| COc1cc(OC)c2c(=O)cc(-c3ccccc3Br)oc2c1-c1c(OC)cc(OC)c2c(=O)cc(-c3ccccc3Br)oc12 | HS27 | MTT | 24 h | IC50 | > 200 µM |
| COc1ccc(-c2nc3ccccc3n2Cc2ccccc2)cc1OC | MDA-MB-231 | MTT |  | IC50 | 27.1 µM |
| COc1cc2c(cc1OS(N)(=O)=O)CCN(Cc1cccc(NS(C)(=O)=O)c1)C2 | MDA-MB-231 | WST-1 | 96 h | GI50 | > 100 µM |
| Cc1ccc2nc(-c3cccnc3)[nH]c2c1 | MDA-MB-231 | MTT | 48 h | IC50 | 89 µM |
| N#CC(C(=O)Nc1cccc(C(F)(F)F)c1)=C1Sc2nc3ccc(S(=O)(=O)N4CCCC4)cc3nc2S1 | MDA-MB-231 | MTT | 50 µM, 24 h | viability | 18.4% |
